The source made the active and inactive calls. The calls are words filed in the database; no cut-off is given here.
How the values were obtained:
MCF7 = experiment: Cytotoxicity against human MCF7 cells assessed as decrease in cell viability treated every 24 hrs measured after 72 hrs by alamar blue assay; type: functional, cell-based
Outline: (§1)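 MCF7 or B16/F10 cells dosed with compound every 24 h. Viable cells were quantified with Alamar Blue after 72 h.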

[1] = Inhibition of deubiquitinase in HEK293T cells expressing N-terminal HA-tagged ubiquitin assessed as stabilization of HMW-Ub proteins after 2 hrs by Western blot analysis; type: cell-based, Homo sapiens
K562 [2] = experiment: Inhibition of deubiquitinase in human K562 cells assessed as accumulation of K48-linked HMW-Ub protein at 50 uM measured after 2 hrs by Western blot analysis; type: cell-based
Outline: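 K562 cells exposed to compound at 50 μM for 2 h; K48-linked ubiquitin accumulation read by immunoblotting.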

[3] = biological target: Ubiquitin carboxyl-terminal hydrolase 7 (Homo sapiens) (UniProt Q93009); experiment: Inhibition of USP7 in HEK293T cell lysates assessed as ratio of HA-Ub-VS modified USP7 to total USP7 at 50 uM using HA-Ub vinyl-sulfone as substrate preincubated for 19 to 60 mins followed by substrate addition and measured after 19 to 25 mins by Western blot analysis (reference value: 0.5); type: subcellular; details: Lysate
Chain of Ubiquitin carboxyl-terminal hydrolase 7 (Homo sapiens) (Q93009 whole entry, looked up, the tested form may be a part): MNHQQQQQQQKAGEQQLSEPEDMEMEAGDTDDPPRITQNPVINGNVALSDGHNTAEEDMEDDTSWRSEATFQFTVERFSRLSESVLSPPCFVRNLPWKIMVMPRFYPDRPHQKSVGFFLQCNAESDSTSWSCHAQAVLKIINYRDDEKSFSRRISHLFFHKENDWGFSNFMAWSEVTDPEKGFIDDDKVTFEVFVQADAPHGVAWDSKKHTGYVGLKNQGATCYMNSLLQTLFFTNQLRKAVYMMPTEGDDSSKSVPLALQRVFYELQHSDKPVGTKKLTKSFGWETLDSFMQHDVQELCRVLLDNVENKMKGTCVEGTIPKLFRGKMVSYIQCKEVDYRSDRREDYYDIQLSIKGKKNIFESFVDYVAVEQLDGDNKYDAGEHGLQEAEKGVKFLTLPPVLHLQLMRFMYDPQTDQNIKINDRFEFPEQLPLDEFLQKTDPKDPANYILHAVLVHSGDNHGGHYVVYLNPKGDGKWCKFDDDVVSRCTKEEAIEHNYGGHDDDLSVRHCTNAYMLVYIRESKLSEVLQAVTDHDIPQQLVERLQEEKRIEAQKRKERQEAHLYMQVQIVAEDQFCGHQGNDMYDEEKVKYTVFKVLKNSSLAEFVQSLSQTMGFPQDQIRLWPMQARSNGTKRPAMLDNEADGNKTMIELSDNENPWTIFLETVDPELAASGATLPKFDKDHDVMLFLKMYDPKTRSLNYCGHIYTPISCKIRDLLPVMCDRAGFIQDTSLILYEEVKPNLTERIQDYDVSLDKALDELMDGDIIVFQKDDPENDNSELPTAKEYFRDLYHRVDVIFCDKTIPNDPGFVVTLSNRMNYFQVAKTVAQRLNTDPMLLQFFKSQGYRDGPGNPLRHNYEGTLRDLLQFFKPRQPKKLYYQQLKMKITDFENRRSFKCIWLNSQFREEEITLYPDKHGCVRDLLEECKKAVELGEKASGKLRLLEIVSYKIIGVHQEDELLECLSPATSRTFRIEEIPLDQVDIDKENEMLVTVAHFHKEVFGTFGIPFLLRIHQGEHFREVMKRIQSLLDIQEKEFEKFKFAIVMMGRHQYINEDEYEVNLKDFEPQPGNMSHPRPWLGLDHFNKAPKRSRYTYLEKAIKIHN
Outline: (§2)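 HEK 293T lysate incubated with compound, then treated with HA-Ub-VS. Samples were run on SDS-PAGE and blotted with anti-USP7, and the probe-modified USP7 band was distinguished from unmodified USP7.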

K562 [4] = experiment: Cell cycle arrest in human K562 cells assessed as increase in accumulation at G1-phase after 24 hrs by propidium iodide staining based flow cytometry; type: functional
Outline: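 K562 cells exposed to compound for 24 h, then analysed for cell cycle by FACS. Sub-G1 cells were counted as apoptotic, with the G1 fraction reported separately.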

Chymotrypsin [5] = biological target: Chymotrypsin (Homo sapiens, UniProt Q99895+P17538+P40313+Q6GPI1); experiment: (§3) Substrate activity at chymotrypsin (unknown origin) by Michaelis-Menten plot analysis; type: ADME, protein assay
Outline: (§4)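 Diarylcarbonate hydrolysis by chymotrypsin or trypsin measured across substrate concentrations; velocity versus substrate concentration fit for Km and kcat.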

chymotrypsin [6] = biological target: chymotrypsin (Homo sapiens, UniProt P17538+P40313+Q6GPI1+Q99895); experiment: as §3; type: ADME, protein assay; details: chymotrypsin (isolated enzyme, unknown origin); outline: as §4
[7] = biological target: Ubiquitin carboxyl-terminal hydrolase 9X (Homo sapiens) (UniProt Q93008); experiment: Inhibition of USP9x in human K562 cells assessed as decrease in Bcr-Abl expression at 50 uM measured after 2 hrs by Western blot analysis; type: cell-based
Chain of Ubiquitin carboxyl-terminal hydrolase 9X (Homo sapiens) (Q93008 whole entry): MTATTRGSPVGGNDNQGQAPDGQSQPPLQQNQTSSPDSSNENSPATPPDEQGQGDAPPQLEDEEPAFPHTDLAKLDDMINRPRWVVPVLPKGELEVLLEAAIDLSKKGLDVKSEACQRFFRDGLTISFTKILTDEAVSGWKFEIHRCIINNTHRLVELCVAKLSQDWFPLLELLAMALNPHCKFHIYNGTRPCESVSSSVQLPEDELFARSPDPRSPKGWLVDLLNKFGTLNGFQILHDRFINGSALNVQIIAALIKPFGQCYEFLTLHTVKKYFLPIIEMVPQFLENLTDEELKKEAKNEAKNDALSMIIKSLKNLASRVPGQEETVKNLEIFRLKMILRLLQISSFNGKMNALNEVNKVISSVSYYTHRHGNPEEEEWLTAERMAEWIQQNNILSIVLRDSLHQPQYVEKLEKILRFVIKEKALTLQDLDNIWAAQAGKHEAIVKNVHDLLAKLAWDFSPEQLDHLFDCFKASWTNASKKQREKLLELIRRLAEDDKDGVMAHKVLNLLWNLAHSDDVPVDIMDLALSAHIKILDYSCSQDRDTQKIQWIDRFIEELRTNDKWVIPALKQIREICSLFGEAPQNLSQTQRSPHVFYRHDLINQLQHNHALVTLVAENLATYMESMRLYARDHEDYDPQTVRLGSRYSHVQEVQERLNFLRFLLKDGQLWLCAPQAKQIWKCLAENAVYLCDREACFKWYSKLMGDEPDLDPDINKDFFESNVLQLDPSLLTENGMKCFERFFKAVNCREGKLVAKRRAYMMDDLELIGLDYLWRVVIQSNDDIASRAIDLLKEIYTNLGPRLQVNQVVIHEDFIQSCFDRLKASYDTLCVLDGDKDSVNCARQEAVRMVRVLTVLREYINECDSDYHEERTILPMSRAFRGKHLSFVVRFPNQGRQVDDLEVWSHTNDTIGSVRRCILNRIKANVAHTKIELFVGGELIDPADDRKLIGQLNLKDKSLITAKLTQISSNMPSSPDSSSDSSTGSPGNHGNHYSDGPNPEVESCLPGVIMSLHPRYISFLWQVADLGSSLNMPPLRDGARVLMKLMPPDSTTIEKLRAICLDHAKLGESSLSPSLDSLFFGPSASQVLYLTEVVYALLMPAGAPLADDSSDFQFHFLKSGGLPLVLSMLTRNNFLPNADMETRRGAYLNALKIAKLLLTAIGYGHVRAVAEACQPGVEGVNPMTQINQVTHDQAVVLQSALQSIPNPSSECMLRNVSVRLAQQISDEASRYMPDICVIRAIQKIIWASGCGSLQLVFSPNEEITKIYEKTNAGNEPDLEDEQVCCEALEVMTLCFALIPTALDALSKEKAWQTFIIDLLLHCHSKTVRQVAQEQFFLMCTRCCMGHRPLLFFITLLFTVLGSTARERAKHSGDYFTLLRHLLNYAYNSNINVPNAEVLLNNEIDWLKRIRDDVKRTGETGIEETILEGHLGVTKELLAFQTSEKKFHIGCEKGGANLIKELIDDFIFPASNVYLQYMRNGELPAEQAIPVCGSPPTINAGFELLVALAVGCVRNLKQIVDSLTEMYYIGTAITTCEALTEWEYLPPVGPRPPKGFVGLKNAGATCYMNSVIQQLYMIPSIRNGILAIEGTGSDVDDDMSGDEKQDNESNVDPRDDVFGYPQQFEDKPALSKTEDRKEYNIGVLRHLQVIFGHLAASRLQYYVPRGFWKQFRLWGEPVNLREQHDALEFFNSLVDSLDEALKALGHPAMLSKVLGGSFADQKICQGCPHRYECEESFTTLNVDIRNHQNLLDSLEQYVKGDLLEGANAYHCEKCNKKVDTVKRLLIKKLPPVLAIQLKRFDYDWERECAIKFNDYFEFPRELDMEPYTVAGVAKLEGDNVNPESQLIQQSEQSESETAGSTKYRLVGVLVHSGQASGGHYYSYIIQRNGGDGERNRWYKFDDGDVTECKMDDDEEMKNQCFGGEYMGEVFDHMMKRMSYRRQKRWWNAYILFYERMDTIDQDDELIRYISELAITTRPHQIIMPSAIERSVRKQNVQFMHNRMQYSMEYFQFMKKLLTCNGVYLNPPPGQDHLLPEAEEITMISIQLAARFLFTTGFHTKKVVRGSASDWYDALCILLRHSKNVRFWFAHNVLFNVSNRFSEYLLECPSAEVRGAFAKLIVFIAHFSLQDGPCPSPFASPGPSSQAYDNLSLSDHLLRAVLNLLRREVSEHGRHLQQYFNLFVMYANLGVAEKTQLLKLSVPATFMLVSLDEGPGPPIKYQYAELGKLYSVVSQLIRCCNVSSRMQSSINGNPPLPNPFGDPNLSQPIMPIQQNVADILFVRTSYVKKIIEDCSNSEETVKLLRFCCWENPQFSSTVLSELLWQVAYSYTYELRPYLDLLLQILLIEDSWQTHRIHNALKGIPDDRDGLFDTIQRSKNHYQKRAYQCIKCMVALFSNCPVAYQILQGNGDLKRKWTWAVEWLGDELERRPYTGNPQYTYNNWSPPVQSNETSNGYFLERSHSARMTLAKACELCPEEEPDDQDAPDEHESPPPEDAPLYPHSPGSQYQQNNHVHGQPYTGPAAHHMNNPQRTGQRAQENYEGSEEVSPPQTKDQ
Outline: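 K562 cells treated with 50 μM compound for 2 h. Lysates were sonicated in SDS, and Bcr-Abl was immunoblotted with anti-Abl antibody.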

[8] = biological target: Ubiquitin carboxyl-terminal hydrolase 9X (Homo sapiens) (UniProt Q93008); experiment: Inhibition of USP9x in HEK293T cell lysates at 25 uM using HA-tagged vinyl-sulfone as substrate measured after 2 to 30 mins by Western blot analysis; type: subcellular; details: Lysate
Outline: (§5)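 HEK 293T lysate (1.5 mg/ml) given compound (25 μM) or DMSO at the same time as HA-Ub-VS (1.5 μM). Aliquots withdrawn over time were run on SDS-PAGE and immunoblotted for HA.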

[9] = biological target: Ubiquitin carboxyl-terminal hydrolase 7 (Homo sapiens) (UniProt Q93009); experiment: Inhibition of recombinant His6-tagged USP7 catalytic domain (unknown origin) assessed as association constant using Ub-AMC as substrate by fluorescence assay
[10] = biological target: Ubiquitin carboxyl-terminal hydrolase 7 (Homo sapiens) (UniProt Q93009); experiment: Inhibition of USP7 in human MCF7 cells assessed as decrease in Mdm2 expression at 25 uM after 4 hrs by Western blot analysis; type: cell-based
Outline: (§6)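 MCF7 cells treated with compound for 4 h. Mdm2, p53 and p21 levels were determined by immunoblotting.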

[11] = biological target: Ubiquitin carboxyl-terminal hydrolase 9X (Homo sapiens) (UniProt Q93008); experiment: Inhibition of USP9x in HEK293T cell lysates assessed as enzyme recovery at 250 uM using HA-tagged vinyl-sulfone as substrate preincubated for 40 mins followed by 10-fold dilution and subsequent substrate addition measured up to 2 hrs by Western blot analysis; type: subcellular; details: Lysate
[12] = biological target: Ubiquitin carboxyl-terminal hydrolase 15 (Homo sapiens) (UniProt Q9Y4E8); experiment: Inhibition of USP15 in HEK293T cell lysates at 25 uM using HA-tagged vinyl-sulfone as substrate measured after 2 to 30 mins by Western blot analysis; type: subcellular; details: Lysate; outline: as §5
Chain of Ubiquitin carboxyl-terminal hydrolase 15 (Homo sapiens) (Q9Y4E8 whole entry): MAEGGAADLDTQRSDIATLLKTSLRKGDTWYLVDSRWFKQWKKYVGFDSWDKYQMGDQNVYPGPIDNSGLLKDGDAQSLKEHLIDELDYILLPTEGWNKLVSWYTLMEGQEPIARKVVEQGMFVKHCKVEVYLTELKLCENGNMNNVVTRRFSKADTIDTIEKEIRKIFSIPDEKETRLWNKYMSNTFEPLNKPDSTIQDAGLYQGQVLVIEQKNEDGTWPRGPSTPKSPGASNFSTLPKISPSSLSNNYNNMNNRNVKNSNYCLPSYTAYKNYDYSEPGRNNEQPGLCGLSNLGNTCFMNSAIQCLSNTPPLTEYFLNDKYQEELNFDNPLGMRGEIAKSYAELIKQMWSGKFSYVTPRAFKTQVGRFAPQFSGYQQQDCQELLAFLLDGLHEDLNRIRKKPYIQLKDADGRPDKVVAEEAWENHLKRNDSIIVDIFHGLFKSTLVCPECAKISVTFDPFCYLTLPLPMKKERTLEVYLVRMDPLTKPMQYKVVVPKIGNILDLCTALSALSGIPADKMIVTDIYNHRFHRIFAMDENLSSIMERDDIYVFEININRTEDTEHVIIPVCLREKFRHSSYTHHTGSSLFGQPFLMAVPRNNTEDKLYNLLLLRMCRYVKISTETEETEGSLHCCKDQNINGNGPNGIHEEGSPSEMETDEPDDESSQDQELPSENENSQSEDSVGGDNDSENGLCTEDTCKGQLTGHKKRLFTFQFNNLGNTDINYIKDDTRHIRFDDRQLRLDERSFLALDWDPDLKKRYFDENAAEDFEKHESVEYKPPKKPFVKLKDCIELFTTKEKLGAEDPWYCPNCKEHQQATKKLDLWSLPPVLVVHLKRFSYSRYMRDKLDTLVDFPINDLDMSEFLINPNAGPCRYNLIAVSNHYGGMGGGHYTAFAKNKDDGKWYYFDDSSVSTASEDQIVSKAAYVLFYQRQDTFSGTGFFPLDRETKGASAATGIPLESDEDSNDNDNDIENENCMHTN

[13] = biological target: Ubiquitin carboxyl-terminal hydrolase 7 (Homo sapiens) (UniProt Q93009); experiment: Inhibition of USP7 in HEK293T cell lysates assessed as ratio of HA-Ub-VS modified USP7 to total USP7 at 100 uM using HA-Ub vinyl-sulfone as substrate preincubated for 19 to 60 mins followed by substrate addition and measured after 19 to 25 mins by Western blot analysis (reference value: 0.5); type: subcellular; details: Lysate; outline: as §2
B16-F10 = experiment: Cytotoxicity against mouse B16F10 cells assessed as decrease in cell viability treated every 24 hrs measured after 72 hrs by alamar blue assay; type: functional, cell-based; outline: as §1
[14] = biological target: Ubiquitin carboxyl-terminal hydrolase 28 (Homo sapiens) (UniProt Q96RU2); experiment: Inhibition of USP28 in HEK293T cell lysates at 25 uM using HA-tagged vinyl-sulfone as substrate measured after 2 to 30 mins by Western blot analysis; type: subcellular; details: Lysate; outline: as §5
[15] = biological target: Ubiquitin carboxyl-terminal hydrolase 7 (Homo sapiens) (UniProt Q93009); experiment: Inhibition of USP7 in HEK293T cell lysates at 25 uM using HA-tagged vinyl-sulfone as substrate measured after 2 to 30 mins by Western blot analysis; type: subcellular; details: Lysate; outline: as §5
[16] = biological target: Ubiquitin carboxyl-terminal hydrolase 7 (Homo sapiens) (UniProt Q93009); experiment: Inhibition of USP7 in human MCF7 cells assessed as increase in p53 expression at 25 uM after 4 hrs by Western blot analysis; type: cell-based; outline: as §6
Ficin (Ficus carica) = experiment: Inhibition of fig ficin at 100 uM using Z-Arg-AMC as substrate preincubated for 30 mins followed by substrate addition by fluorescence assay

NCc1ccc(OC(=O)Oc2ccc3ccccc3c2)cc1
Activity (MCF7): Active | EC50 [1]: 20 µM | inhibition (K562 [2]): Active | Ratio [3]: 0.4 | Activity (K562 [4]): Dose-dependent effect | Kcat (Chymotrypsin [5]): 0.03 s⁻¹ | Km (chymotrypsin [6]): 1 µM | inhibition [7]: Active | inhibition [8]: inactive | K [9]: 9 M⁻¹ s⁻¹ | inhibition [10]: Active | inhibition [11]: inactive | inhibition [12]: inactive | Ratio [13]: 0.3 | Activity (B16-F10): Active | inhibition [14]: inactive | inhibition [15]: inactive | Activity [16]: Active | inhibition (Ficin (Ficus carica)): inactive

Reference: ChEMBL document CHEMBL4371052, “Diarylcarbonates are a new class of deubiquitinating enzyme inhibitor” (Bioorg Med Chem Lett, 2019)
